{"source": "ChEMBL document CHEMBL4325889", "about": "“Natural products hybrids: 3,5,4'-Trimethoxystilbene-5,6,7-trimethoxyflavone chimeric analogs as potential cytotoxic agents against diverse human cancer cells” (Eur J Med Chem, 2019)", "type_in_all_cases": "functional", "key": {"CCRF-CEM": {"test_system": "CCRF-CEM", "experiment": "Growth inhibition of human CCRF-CEM cells at 10 uM after 48 hrs by SRB assay relative to control", "settings": "read-out: GI", "how_it_was_run": "(§1)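 Screened at the National Cancer Institute by the standard NCI protocol using the sulforhodamine B assay, which measures cellular protein. Single dose of 10 µM. Result is percent growth inhibition; values above 100% mean cell number fell below the initial population. Values are the average of duplicates.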"}, "HL-60(TB)": {"test_system": "HL-60(TB)", "experiment": "Growth inhibition of human HL-60(TB) cells at 10 uM after 48 hrs by SRB assay relative to control", "settings": "HL-60, 48 h, read-out: GI", "how_it_was_run": "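Run at NCI under its standard single-dose protocol against a leukemia cell panel. Cells were exposed to 10 µM; growth was read by sulforhodamine B staining of cellular protein and expressed as % growth inhibition versus untreated control. Values above 100% mean the cell population fell below the starting count (cytocidal). Each value is the average of duplicates.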"}, "K562": {"test_system": "K562", "experiment": "Growth inhibition of human K562 cells at 10 uM after 48 hrs by SRB assay relative to control", "settings": "K562, 48 h, read-out: GI", "how_it_was_run": "as §1"}, "MOLT-4": {"test_system": "MOLT-4", "experiment": "Growth inhibition of human MOLT4 cells at 10 uM after 48 hrs by SRB assay relative to control", "settings": "MOLT-4, 48 h, read-out: GI", "how_it_was_run": "as §1"}, "RPMI-8226": {"test_system": "RPMI-8226", "experiment": "Growth inhibition of human RPMI8226 cells at 10 uM after 48 hrs by SRB assay relative to control", "settings": "RPMI-8226, 48 h, read-out: GI", "how_it_was_run": "as §1"}, "HOP-62": {"test_system": "HOP-62", "experiment": "Growth inhibition of human HOP62 cells at 10 uM after 48 hrs by SRB assay relative to control", "settings": "HOP-62, 48 h, read-out: GI", "how_it_was_run": "as §1"}, "NCI-H226": {"test_system": "NCI-H226", "experiment": "Growth inhibition of human NCI-H226 cells at 10 uM after 48 hrs by SRB assay relative to control", "settings": "NCI-H226, 48 h, read-out: GI", "how_it_was_run": "as §1"}, "NCI-H23": {"test_system": "NCI-H23", "experiment": "Growth inhibition of human NCI-H23 cells at 10 uM after 48 hrs by SRB assay relative to control", "settings": "NCI-H23, 48 h, read-out: GI", "how_it_was_run": "as §1"}, "NCI-H460": {"test_system": "NCI-H460", "experiment": "Growth inhibition of human NCI-H460 cells at 10 uM after 48 hrs by SRB assay relative to control", "settings": "NCI-H460, 48 h, read-out: GI", "how_it_was_run": "as §1"}, "NCI-H522": {"test_system": "NCI-H522", "experiment": "Growth inhibition of human NCI-H522 cells at 10 uM after 48 hrs by SRB assay relative to control", "settings": "NCI-H522, 48 h, read-out: GI", "how_it_was_run": "as §1"}, "HCT-15": {"test_system": "HCT-15", "experiment": "Growth inhibition of human HCT15 cells at 10 uM after 48 hrs by SRB assay relative to control", "settings": "HCT-15, 48 h, read-out: GI", "how_it_was_run": "as §1"}, "HT-29": {"test_system": "HT-29", "experiment": "Growth inhibition of human HT-29 cells at 10 uM after 48 hrs by SRB assay relative to control", "settings": "HT-29, 48 h, read-out: GI", "how_it_was_run": "as §1"}, "SW-620": {"test_system": "SW-620", "experiment": "Growth inhibition of human SW620 cells at 10 uM after 48 hrs by SRB assay relative to control", "settings": "SW-620, 48 h, read-out: GI", "how_it_was_run": "(§2)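 NCI screen against its human cancer cell line panel by the standard NCI protocol, SRB protein stain. Single dose of 10 μM. Percent growth inhibition versus control; values above 100% mean the cell population fell below the starting number. Each value is the mean of duplicates.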"}, "SF-295": {"test_system": "SF-295", "experiment": "Growth inhibition of human SF295 cells at 10 uM after 48 hrs by SRB assay relative to control", "settings": "SF-295, 48 h, read-out: GI", "how_it_was_run": "as §1"}, "SF-539": {"test_system": "SF-539", "experiment": "Growth inhibition of human SF539 cells at 10 uM after 48 hrs by SRB assay relative to control", "settings": "SF-539, 48 h, read-out: GI", "how_it_was_run": "as §1"}, "SNB-19": {"test_system": "SNB-19", "experiment": "Growth inhibition of human SNB19 cells at 10 uM after 48 hrs by SRB assay relative to control", "settings": "SNB-19, 48 h, read-out: GI", "how_it_was_run": "as §2"}, "SNB-75": {"test_system": "SNB-75", "experiment": "Growth inhibition of human SNB75 cells at 10 uM after 48 hrs by SRB assay relative to control", "settings": "SNB-75, 48 h, read-out: GI", "how_it_was_run": "as §2"}, "Malme-3M": {"test_system": "Malme-3M", "experiment": "Growth inhibition of human MALME-3M cells at 10 uM after 48 hrs by SRB assay relative to control", "settings": "read-out: GI", "how_it_was_run": "as §1"}, "MDA-MB-435": {"test_system": "MDA-MB-435", "experiment": "Growth inhibition of human MDA-MB-435 cells at 10 uM after 48 hrs by SRB assay relative to control", "settings": "MDA-MB-435, 48 h, read-out: GI", "how_it_was_run": "as §1"}, "SK-MEL-28": {"test_system": "SK-MEL-28", "experiment": "Growth inhibition of human SK-MEL-28 cells at 10 uM after 48 hrs by SRB assay relative to control", "settings": "SK-MEL-28, 48 h, read-out: GI", "how_it_was_run": "as §1"}, "SK-MEL-5": {"test_system": "SK-MEL-5", "experiment": "Growth inhibition of human SK-MEL-5 cells at 10 uM after 48 hrs by SRB assay relative to control", "settings": "SK-MEL-5, 48 h, read-out: GI", "how_it_was_run": "as §1"}, "IGROV-1": {"test_system": "IGROV-1", "experiment": "Growth inhibition of human IGROV1 cells at 10 uM after 48 hrs by SRB assay relative to control", "settings": "IGROV-1, 48 h, read-out: GI", "how_it_was_run": "as §1"}, "OVCAR-5": {"test_system": "OVCAR-5", "experiment": "Growth inhibition of human OVCAR5 cells at 10 uM after 48 hrs by SRB assay relative to control", "settings": "OVCAR-5, 48 h, read-out: GI", "how_it_was_run": "as §1"}, "OVCAR-8": {"test_system": "OVCAR-8", "experiment": "Growth inhibition of human OVCAR8 cells at 10 uM after 48 hrs by SRB assay relative to control", "settings": "OVCAR-8, 48 h, read-out: GI", "how_it_was_run": "as §1"}, "786-0": {"test_system": "786-0", "experiment": "Growth inhibition of human 786-0 cells at 10 uM after 48 hrs by SRB assay relative to control", "settings": "786-0, 48 h, read-out: GI", "how_it_was_run": "as §1"}, "ACHN": {"test_system": "ACHN", "experiment": "Growth inhibition of human ACHN cells at 10 uM after 48 hrs by SRB assay relative to control", "settings": "read-out: GI", "how_it_was_run": "as §1"}, "RXF 393": {"test_system": "RXF 393", "experiment": "Growth inhibition of human RXF393 cells at 10 uM after 48 hrs by SRB assay relative to control", "settings": "RXF 393, 48 h, read-out: GI", "how_it_was_run": "as §1"}, "SN12C": {"test_system": "SN12C", "experiment": "Growth inhibition of human SN12C cells at 10 uM after 48 hrs by SRB assay relative to control", "settings": "read-out: GI", "how_it_was_run": "as §1"}, "TK-10": {"test_system": "TK-10", "experiment": "Growth inhibition of human TK10 cells at 10 uM after 48 hrs by SRB assay relative to control", "settings": "TK-10, 48 h, read-out: GI", "how_it_was_run": "as §2"}, "PC-3": {"test_system": "PC-3", "experiment": "Growth inhibition of human PC3 cells at 10 uM after 48 hrs by SRB assay relative to control", "settings": "PC-3, 48 h, read-out: GI", "how_it_was_run": "as §1"}, "DU-145": {"test_system": "DU-145", "experiment": "Growth inhibition of human DU145 cells at 10 uM after 48 hrs by SRB assay relative to control", "settings": "DU-145, 48 h, read-out: GI", "how_it_was_run": "as §1"}, "BT-549": {"test_system": "BT-549", "experiment": "Growth inhibition of human BT549 cells at 10 uM after 48 hrs by SRB assay relative to control", "settings": "BT-549, 48 h, read-out: GI", "how_it_was_run": "as §1"}, "MDA-MB-468": {"test_system": "MDA-MB-468", "experiment": "Growth inhibition of human MDA-MB-468 cells at 10 uM after 48 hrs by SRB assay relative to control", "settings": "MDA-MB-468, 48 h, read-out: GI", "how_it_was_run": "as §1"}}, "data": [{"smiles": "COc1ccccc1NC(=O)c1cccc(-c2cc(=O)c3c(O)c(OC)c(OC)cc3o2)c1", "values": [{"measurement": "inhibition of growth at 10 µM", "setting": "CCRF-CEM", "result": 39.8, "unit": "%"}, {"measurement": "inhibition of growth at 10 µM", "setting": "HL-60(TB)", "result": 9.41, "unit": "%"}, {"measurement": "inhibition of growth at 10 µM", "setting": "K562", "result": 22.1, "unit": "%"}, {"measurement": "inhibition of growth at 10 µM", "setting": "MOLT-4", "result": 27.9, "unit": "%"}, {"measurement": "inhibition of growth at 10 µM", "setting": "RPMI-8226", "result": 45.4, "unit": "%"}, {"measurement": "inhibition of growth at 10 µM", "setting": "HOP-62", "result": 0.21, "unit": "%"}, {"measurement": "inhibition of growth at 10 µM", "setting": "NCI-H226", "result": 23.9, "unit": "%"}, {"measurement": "inhibition of growth at 10 µM", "setting": "NCI-H23", "result": 13.9, "unit": "%"}, {"measurement": "inhibition of growth at 10 µM", "setting": "NCI-H460", "result": -3.83, "unit": "%"}, {"measurement": "inhibition of growth at 10 µM", "setting": "NCI-H522", "result": 26.6, "unit": "%"}, {"measurement": "inhibition of growth at 10 µM", "setting": "HCT-15", "result": 13, "unit": "%"}, {"measurement": "inhibition of growth at 10 µM", "setting": "HT-29", "result": 10.8, "unit": "%"}, {"measurement": "inhibition of growth at 10 µM", "setting": "SW-620", "result": -0.74, "unit": "%"}, {"measurement": "inhibition of growth at 10 µM", "setting": "SF-295", "result": 10.8, "unit": "%"}, {"measurement": "inhibition of growth at 10 µM", "setting": "SF-539", "result": 6.01, "unit": "%"}, {"measurement": "inhibition of growth at 10 µM", "setting": "SNB-19", "result": 6.18, "unit": "%"}, {"measurement": "inhibition of growth at 10 µM", "setting": "SNB-75", "result": 13, "unit": "%"}, {"measurement": "inhibition of growth at 10 µM", "setting": "Malme-3M", "result": 5.55, "unit": "%"}, {"measurement": "inhibition of growth at 10 µM", "setting": "MDA-MB-435", "result": 2.77, "unit": "%"}, {"measurement": "inhibition of growth at 10 µM", "setting": "SK-MEL-28", "result": 5.62, "unit": "%"}, {"measurement": "inhibition of growth at 10 µM", "setting": "SK-MEL-5", "result": 3.77, "unit": "%"}, {"measurement": "inhibition of growth at 10 µM", "setting": "IGROV-1", "result": -5.97, "unit": "%"}, {"measurement": "inhibition of growth at 10 µM", "setting": "OVCAR-5", "result": 8.1, "unit": "%"}, {"measurement": "inhibition of growth at 10 µM", "setting": "OVCAR-8", "result": 35.2, "unit": "%"}, {"measurement": "inhibition of growth at 10 µM", "setting": "786-0", "result": 9.66, "unit": "%"}, {"measurement": "inhibition of growth at 10 µM", "setting": "ACHN", "result": 9.27, "unit": "%"}, {"measurement": "inhibition of growth at 10 µM", "setting": "RXF 393", "result": 21.8, "unit": "%"}, {"measurement": "inhibition of growth at 10 µM", "setting": "SN12C", "result": 5.99, "unit": "%"}, {"measurement": "inhibition of growth at 10 µM", "setting": "TK-10", "result": 14.1, "unit": "%"}, {"measurement": "inhibition of growth at 10 µM", "setting": "PC-3", "result": 25.1, "unit": "%"}, {"measurement": "inhibition of growth at 10 µM", "setting": "DU-145", "result": 5.49, "unit": "%"}, {"measurement": "inhibition of growth at 10 µM", "setting": "BT-549", "result": 10.8, "unit": "%"}, {"measurement": "inhibition of growth at 10 µM", "setting": "MDA-MB-468", "result": 9.38, "unit": "%"}]}]}
